20 molecules from PubChem BioAssay can be followed below.

A word on the viability: it is a read-out of living cells in per cent, often relative to untreated cells. A word on the inhibition: it is the change of the read-out against control, counted positive when it falls.

Calls of active or inactive are those of the source.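 Rule for the calls, unless noted: active = viability loss from added drug above about 55%, and viability with drug at most 40%, in both replicates (limit read from the data, passing the limit was not always enough); inconclusive = both conditions met in only one replicate; inactive = neither replicate meets both conditions.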

A short description of experiment [1]: HUVEC growth inhibition – cell-based, human, primary screen (AID 575;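 active = viability at or below 30% in both replicate assays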;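 note: 100% = median of untreated cell wells with 0.1% DMSO on each plate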). Particulars: HUVEC proliferation, CellTiter-Glo luminescence, 72 h; at 10 µM; stronger effect = lower value. A digest of the protocol:
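system = HUVEC primary cells | amount = 1250 cells/well | buffer or medium = supplemented EBM, 2% fetal bovine serum | dosing = single-point 10 µM, DMSO 0.1% final | times = 72 h compound incubation | detection = CTG luminescence | read-out = % viability relative to median vehicle-well signal on each plate | control set = vehicle and MePR control wells | format = collagen-coated 384-well format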
For orientation: Cellular ATP, detected with luciferase, serves as a proxy for viable cell number.

Experiment [2] in a line: H69AR cell proliferation blockers – human, duplicate replicates, primary screen (AID 580;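 active = viability at or under a set limit in both replicates, limit being median viability minus 3 SD, cut at about 48% in these data, passing the limit was not always enough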;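 note: 100% = mean luminescence of untreated wells and 0% = no signal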). Particulars: H69AR lung tumor cells viability, ATP luminescence, 72 h; at 10 µM; stronger effect = lower value.
Experiment [3] in a line: MRP1 drug-resistance reversers in H69AR cells – cell-based, doxorubicin co-treatment, pilot screen (AID 601). Particulars: CellTiter-Glo, 72 h, at 10 µM; for differential viability (reversal): stronger effect = higher value.
The nature of experiment [4]: yeast transport mutant growth inhibition pilot in 384-well plates, post-Golgi transport modulator project (AID 636; in the data active = inhibition above about 31%). Particulars: absorbance 615 nm, about 18 h, stronger effect = higher value.
Experiment [5] can be described thus: growth suppression of yeast trafficking mutant, preliminary HTS, modulators of trafficking downstream of Golgi apparatus project, 1536-format plate, OD 615 nm (AID 637; in the data active = inhibition above about 30%). Particulars: yeast transport mutant growth, absorbance 615 nm, 18 h; stronger effect = higher value.
The mark [6] stands for this setting: H69AR cells + 2 uM doxorubicin, measured here: viability with 2 uM doxorubicin, stronger effect = lower value.
[7] abbreviates: H69AR cells, compound alone cytotoxicity.

On to `Cc1nc(SCC(=O)c2c[nH]c3ccccc23)n[nH]1`, for which the viability was 81.1% (inactive) in experiment [1], 95.9% (inactive) in experiment [2], 81.4% in experiment [3] (setting [6]) and 95.9% in experiment [3] (setting [7]). Moreover, in experiment [3] (H69AR cells + 2 uM doxorubicin), the differential viability (reversal) was 14.5% (inactive). Also, the inhibition in experiment [4] is -7.5% (inactive); in experiment [5], -0.32% (inactive).
For the molecule `O=C(c1ccc(-c2ccccc2)cc1)N1CCC(C(=O)N2CCCC2)CC1`, the viability is 97.3% (inactive) in experiment [1], 104% (inactive) in experiment [2], 91.4% in experiment [3] (setting [6]) and 104% in experiment [3] (setting [7]). The differential viability (reversal) in experiment [3] (H69AR cells + 2 uM doxorubicin) was 12.4% (inactive). For the same molecule, the inhibition is -6.67% (inactive) in experiment [4] and 5.71% (inactive) in experiment [5].
For the molecule `CCCc1cc(=O)[nH]c(/N=C(\N)Nc2ccccc2)n1`, the viability in experiment [1] was 80.8% (inactive); in experiment [2] it was 82.4% (inactive); in experiment [3] (setting [6]), 96.3%; in experiment [3] (setting [7]), 82.4%. Further, the differential viability (reversal) in experiment [3] (H69AR cells + 2 uM doxorubicin) was -13.9% (inactive). Besides, the inhibition in experiment [4] is -0.13% (inactive); in experiment [5], 3.49% (inactive).
With `O=C(NC1=NCCS1)c1nc(-c2ccccc2)n(-c2ccccc2)n1`, the viability in experiment [1] was 70.4% (inactive); in experiment [2], 101% (inactive); in experiment [3] (setting [6]), 92.1%; in experiment [3] (setting [7]), 101%. Also, the differential viability (reversal) in experiment [3] (H69AR cells + 2 uM doxorubicin) is 8.75% (inactive). Moreover, the values for the inhibition in experiment [4] and in experiment [5] were -3.73% (inactive) and 0.63% (inactive), respectively.
`CCn1cnc2cc(NCc3cccc(OC)c3O)ccc21`: the viability in experiment [1] was 99.3% (inactive); in experiment [2], 92.3% (inactive); in experiment [3] (setting [6]), 86.3%; in experiment [3] (setting [7]), 92.3%. The differential viability (reversal) in experiment [3] (H69AR cells + 2 uM doxorubicin) is 5.97% (inactive). Besides, the inhibition was -4.47% (inactive) in experiment [4] and 0.32% (inactive) in experiment [5].
In the case of `CC12C(=O)N(CCC(=O)O)C(=O)C1C1C=CC2C1` (stereo not given), the viability in experiment [1] is 107% (inactive); in experiment [2], 89.6% (inactive); in experiment [3] (setting [6]), 91%; in experiment [3] (setting [7]), 89.6%. In experiment [3] (H69AR cells + 2 uM doxorubicin), the differential viability (reversal) was -1.44% (inactive). Further, the inhibition in experiment [4] was -2.37% (inactive); in experiment [5], 2.86% (inactive).
In the case of `CN(C)S(=O)(=O)c1cccc(C(=O)Nc2cccnc2)c1`, the viability in experiment [1] was 83.9% (inactive); in experiment [2], 89.5% (inactive); in experiment [3] (setting [6]) it was 82%; in experiment [3] (setting [7]), 89.5%. Moreover, the differential viability (reversal) in experiment [3] (H69AR cells + 2 uM doxorubicin) was 7.48% (inactive). Further, the inhibition is -4.93% (inactive) in experiment [4] and 1.43% (inactive) in experiment [5].
Take `CCc1cc2c(NCCC(=O)O)nc(C)nc2s1`: the viability in experiment [1] is 89.2% (inactive); in experiment [2], 75.5% (inactive); in experiment [3] (setting [6]), 87.6%; in experiment [3] (setting [7]), 75.5%. In addition, the differential viability (reversal) in experiment [3] (H69AR cells + 2 uM doxorubicin) is -12.1% (inactive). Also, the inhibition was 0.65% (inactive) in experiment [4] and 13.3% (inactive) in experiment [5].
In the case of `O=C(Nc1ccc2c(c1)OCO2)OCc1ccccc1`, the viability is 78.9% (inactive) in experiment [1], 106% (inactive) in experiment [2], 94.5% in experiment [3] (setting [6]) and 106% in experiment [3] (setting [7]). Besides, the differential viability (reversal) in experiment [3] (H69AR cells + 2 uM doxorubicin) was 11.4% (inactive). In addition, the inhibition in experiment [4] is -4.4% (inactive); in experiment [5], 2.22% (inactive).
Take `O=C(CN1C(=O)CC(c2ccccc2)=Nc2ccccc21)NCc1ccco1`: the viability in experiment [1] is 99.2% (inactive); in experiment [2] it was 92.3% (inactive); in experiment [3] (setting [6]), 79.4%; in experiment [3] (setting [7]), 92.3%. In addition, the differential viability (reversal) in experiment [3] (H69AR cells + 2 uM doxorubicin) is 12.9% (inactive). Further, the inhibition in experiment [4] was -1.82% (inactive); in experiment [5] it was 13.5% (inactive).
`O=C(c1ccncc1)N1CCN(C(=O)c2cccs2)CC1`: the viability in experiment [1] was 103% (inactive); in experiment [2], 94.6% (inactive); in experiment [3] (setting [6]), 89.1%; in experiment [3] (setting [7]), 94.6%. In addition, the differential viability (reversal) in experiment [3] (H69AR cells + 2 uM doxorubicin) was 5.42% (inactive). The figures for the inhibition in experiment [4] and in experiment [5] were -1.73% (inactive) and -2.38% (inactive), respectively.
In the case of `O=C(NCc1n[nH]c(=S)n1-c1ccc(F)cc1)c1ccco1`, the viability in experiment [1] was 102% (inactive); in experiment [2], 96.2% (inactive); in experiment [3] (setting [6]) it was 89.2%; in experiment [3] (setting [7]), 96.2%. Further, the differential viability (reversal) in experiment [3] (H69AR cells + 2 uM doxorubicin) is 6.98% (inactive). Moreover, the inhibition in experiment [4] is -0.53% (inactive); in experiment [5], -1.11% (inactive).
`CC1(C)NC(=O)N(CCCOc2ccc(Br)cc2Cl)C1=O`: the viability in experiment [1] is 86% (inactive); in experiment [2] it was 89.7% (inactive); in experiment [3] (setting [6]), 74.3%; in experiment [3] (setting [7]), 89.7%. Further, the differential viability (reversal) in experiment [3] (H69AR cells + 2 uM doxorubicin) is 15.5% (inactive). The values for the inhibition in experiment [4] and in experiment [5] were -3.82% (inactive) and 4.29% (inactive), respectively.
In the case of `O=C(Cn1c(=O)[nH]c2ccsc2c1=O)N1CCN(c2ccc(F)cc2)CC1`, the viability in experiment [1] is 91% (inactive); in experiment [2] it was 87.2% (inactive); in experiment [3] (setting [6]) it was 86%; in experiment [3] (setting [7]), 87.2%. In addition, the differential viability (reversal) in experiment [3] (H69AR cells + 2 uM doxorubicin) is 1.24% (inactive). The inhibition is -1.84% (inactive) in experiment [4] and 4.6% (inactive) in experiment [5].
In the case of `O=C(CNC(=O)c1cccs1)NCCN1CCN(c2ccccc2F)CC1`, the viability in experiment [1] is 101% (inactive); in experiment [2] it was 89.3% (inactive); in experiment [3] (setting [6]), 77.2%; in experiment [3] (setting [7]) it was 89.3%. Further, the differential viability (reversal) in experiment [3] (H69AR cells + 2 uM doxorubicin) is 12.1% (inactive). Moreover, the results for the inhibition in experiment [4] and in experiment [5] were -3.95% (inactive) and 2.54% (inactive), respectively.
Consider `CCOc1cc(S(=O)(=O)NCc2ccc3c(c2)OCO3)ccc1F`, for which the viability in experiment [1] was 95.4% (inactive); in experiment [2], 97.9% (inactive); in experiment [3] (setting [6]), 93.5%; in experiment [3] (setting [7]), 97.9%. For the same molecule, the differential viability (reversal) in experiment [3] (H69AR cells + 2 uM doxorubicin) was 4.41% (inactive). Moreover, the inhibition in experiment [4] was -4.8% (inactive); in experiment [5], 4.76% (inactive).
`Cc1cccc(-n2ncc3c(NCc4ccccn4)ncnc32)c1`: the viability in experiment [1] is 97.5% (inactive); in experiment [2], 89.6% (inactive); in experiment [3] (setting [6]), 87.8%; in experiment [3] (setting [7]) it was 89.6%. Moreover, in experiment [3] (H69AR cells + 2 uM doxorubicin), the differential viability (reversal) was 1.75% (inactive). The inhibition was -1.17% (inactive) in experiment [4] and -4.6% (inactive) in experiment [5].
`COc1ccccc1-n1c(C)nnc1SCC(=O)Nc1cccc(C(C)=O)c1`: the viability in experiment [1] is 101% (inactive); in experiment [2], 104% (inactive); in experiment [3] (setting [6]), 97%; in experiment [3] (setting [7]) it was 104%. For the same molecule, the differential viability (reversal) in experiment [3] (H69AR cells + 2 uM doxorubicin) is 6.48% (inactive). Further, the inhibition in experiment [4] is -4.4% (inactive); in experiment [5], 17.9% (inactive).
Take `CC1CC(=O)c2cnc(NCC3CCCO3)nc2C1` (stereo not given): the viability in experiment [1] is 103% (inactive); in experiment [2], 87.3% (inactive); in experiment [3] (setting [6]), 83%; in experiment [3] (setting [7]), 87.3%. In addition, in experiment [3] (H69AR cells + 2 uM doxorubicin), the differential viability (reversal) is 4.31% (inactive). The inhibition was -6.8% (inactive) in experiment [4] and 6.03% (inactive) in experiment [5].
For `COC(=O)Cc1[nH]nc2c1C(C1C=CCCC1)C(C#N)=C(N)O2` (stereo not given), the viability in experiment [1] is 49.3% (inactive); in experiment [2] it was 95.8% (inactive); in experiment [3] (setting [6]), 88.2%; in experiment [3] (setting [7]) it was 95.8%. In addition, the differential viability (reversal) in experiment [3] (H69AR cells + 2 uM doxorubicin) was 7.65% (inactive). The inhibition in experiment [4] was -4.21% (inactive); in experiment [5] it was 3.33% (inactive).
